Each structure is given as a SMILES string.

One experiment has as its system KB. Put plainly: Cytotoxicity against KB-ATCC cell lines after a 3-day incubation. The format is functional. The following applies: Homo sapiens, 72 h, read-out: ID50 (the source's name). A digest of the protocol: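 KB-ATCC cells were incubated with compound for 3 days. The read-out was cell number, and ID50 was taken as the concentration giving a 50% reduction.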

Experiment [1] concerns the target DNA topoisomerase II (Homo sapiens) (UniProt P11388+Q02880). Kind of experiment: Inhibition of human DNA topoisomerase II activity. It counts as protein assay. A digest of the protocol: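 Each compound was tested in triplicate at 5, 10, 25, 50 and 100 µM. ID50 was set from the degree of inhibition seen at these concentrations.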
Another experiment deals with Nucleic Acid. Put plainly: Percent of cellular protein-DNA complex formation at concentration of 20 uM. The settings on record: Homo sapiens. The format is functional.

Turning to `COc1cc([C@@H]2c3cc4c(cc3[C@@H](Nc3ccc(F)cc3)[C@H]3CO[C@@H](OC)[C@H]23)OCO4)cc(OC)c1O`, in the experiment on KB, the IC50 came to 5.5 µM. Further, in experiment [1], the ID50 was greater than 100 µM. In the experiment on Nucleic Acid, this compound gave a Complex formation of 66%.

Consider `COc1cc([C@@H]2c3cc4c(cc3[C@@H](Nc3ccccc3)[C@H]3COC[C@H]23)OCO4)cc(OC)c1O`, for which the IC50 in the experiment with KB worked out at 2.6 µM. The compound also yielded an ID50 in experiment [1] of 50 µM. The compound also displayed a Complex formation in the experiment with Nucleic Acid of 139%.

With `COc1cc([C@@H]2c3cc4c(cc3[C@@H](Nc3ccc(F)cc3)[C@H]3COC[C@H]23)OCO4)cc(OC)c1O`, the IC50 with KB amounted to 4.1 µM. Also, in experiment [1], the ID50 was found to be 50 µM. Moreover, the Complex formation with Nucleic Acid amounted to 125%.

For the compound `COc1cc([C@@H]2c3cc4c(cc3[C@@H](Nc3ccccc3)[C@H]3CO[C@@H](OC)[C@H]23)OCO4)cc(OC)c1O`, the IC50 in the experiment with KB is 5.5 µM. The same compound registered an ID50 in experiment [1] of 100 µM. Besides, the Complex formation with Nucleic Acid is 96%.

For the compound `COc1cc([C@@H]2c3cc4c(cc3[C@@H](Nc3ccc(F)cc3)[C@H]3COC(=O)[C@H]23)OCO4)cc(OC)c1O`, in the experiment on KB, the IC50 was 0.24 µM. The same compound registered a Complex formation in the experiment on Nucleic Acid of 213%.

Turning to `COc1cc([C@@H]2c3cc4c(cc3[C@@H](Nc3ccc(F)cc3)[C@H]3CO[C@@H](O)[C@H]23)OCO4)cc(OC)c1O`, the IC50 with KB is 2.2 µM. For the same compound, the ID50 in experiment [1] amounted to 50 µM. Also, the Complex formation with Nucleic Acid was determined as 87%.

Take `COc1cc([C@@H]2c3cc4c(cc3[C@@H](O[C@@H]3O[C@@H]5CO[C@@H](C)O[C@H]5[C@H](O)[C@H]3O)[C@H]3COC(=O)[C@H]23)OCO4)cc(OC)c1O` [ETOPOSIDE]: in the experiment on KB, the IC50 was determined as 0.2 µM. The Complex formation in the experiment on Nucleic Acid came out at 100%.

The values above are taken from ChEMBL document CHEMBL1127855, “Antitumor agents. 144. New gamma-lactone ring-modified arylamino etoposide analogs as inhibitors of human DNA topoisomerase II” (1994).
